Experimental data as given in ChEMBL document CHEMBL3286314, “Tetraoxane-pyrimidine nitrile hybrids as dual stage antimalarials” (J Med Chem, 2014).
Activity calls are given as the source filed them. The rule behind the calls is not given here.

Legend:
[1] = Inhibition of Plasmodium falciparum recombinant falcipain-2 after 30 mins by spectrofluorometric analysis
In short: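 Recombinant falcipain-2 (~1 nM) preincubated 30 min at room temperature with inhibitor (from 100× DMSO stocks) in 100 mM sodium acetate pH 5.5, 10 mM dithiothreitol. Then Z-Leu-Arg-AMC substrate added (final 25 μM). Fluorescence monitored continuously for 30 min at room temperature; IC50 from activity plots.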

Plasmodium falciparum [2] = test: Antiplasmodial activity against chloroquine-sensitive Plasmodium falciparum 3D7 after 48 hrs by FACS analysis; assay type: functional, organism-based; conditions: 3D7, 48 h
Plasmodium falciparum [3] = test: Antiplasmodial activity against chloroquine-resistant Plasmodium falciparum W2 after 48 hrs by FACS analysis; assay type: functional, organism-based; conditions: W2, 48 h
In short: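 Synchronized ring-stage parasites cultured 48 h with multiple compound concentrations (from 1000× DMSO stocks) in RPMI 1640 with 10% human serum. Fixed in 1% formaldehyde/PBS pH 7.4 for 48 h at room temperature, stained with YOYO-1 (1 nM) in 0.1% Triton X-100/PBS. Parasitemia read by flow cytometry; IC50 from curve fits of percentage of control parasitemia.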

Plasmodium falciparum [4] = test: Inhibition of falcipain-2-mediated hemoglobin degradation in ring stage Plasmodium falciparum assessed as development of swollen digestive vacuoles at 123 nM after 24 hrs
In short: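 Cultured parasites exposed to 123 nM compound for 24 h starting at ring stage. Examined for swollen digestive vacuoles with erythrocyte-cytoplasm staining characteristics.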

[5] = Cytotoxicity against HEK293T cells; assay type: cell-based, HEK-293T; conditions: human
[6] = Cytotoxicity against mouse NIH/3T3 cells; assay type: cell-based, NIH3T3
[7] = Selectivity index, ratio of CC50 for HEK293T cells to IC50 for chloroquine-resistant Plasmodium falciparum W2; assay type: functional, HEK-293T
In short: (§1)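 SI taken as in vitro cytotoxicity IC50 on HEK293T or NIH3T3 cells divided by the P. falciparum W2 growth-inhibition IC50.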

[8] = Selectivity index, ratio of CC50 for mouse NIH/3T3 cells to IC50 for chloroquine-resistant Plasmodium falciparum W2; assay type: functional; in short: as §1
Plasmodium falciparum [9] = test: Antiplasmodial activity against atovaquone-resistant Plasmodium falciparum FCR3 after 48 hrs by FACS analysis; assay type: functional, organism-based; conditions: FCR3, 48 h
Plasmodium berghei [10] = test: Antiplasmodial activity against liver stage Plasmodium berghei infected in human HuH7 cells assessed as decrease in parasite load at 2 uM treated for 1 hr prior to infection measured after 48 hrs by luciferase luminescence assay; conditions: Huh-7
Plasmodium berghei [11] = test: Antiplasmodial activity against liver stage Plasmodium berghei infected in human HuH7 cells assessed as decrease in parasite load at 10 uM treated for 1 hr prior to infection measured after 48 hrs by luciferase luminescence assay; conditions: Huh-7
Plasmodium berghei [12] = test: Antiplasmodial activity against Plasmodium berghei ANKA infected in C57Bl/6J mouse assessed as parasitemia level at 30 mg/kg/day, ip qd for 5 days measured on day 8 post-infection by microscopic/flow cytometric analysis; assay type: functional, organism-based
In short: (§2)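 C57Bl/6J mice infected intraperitoneally with 2 × 10^6 GFP-expressing P. berghei ANKA-infected erythrocytes. Treatment started at parasitemia ca. 3.9% (day 4 postinfection): 30 mg/kg bw once daily ip for 5 days. Controls received equivalent drug vehicle. Parasitemia was followed daily by microscopy and flow cytometry; disease symptoms and survival were also recorded daily.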

Plasmodium berghei [13] = test: Antiplasmodial activity against Plasmodium berghei ANKA infected in C57Bl/6J mouse assessed as parasitemia level at 30 mg/kg/day, ip qd for 5 days measured on day 18 post-infection by microscopic/flow cytometric analysis; assay type: functional; conditions: route intraperitoneal; in short: as §2
Plasmodium berghei [14] = test: Antiplasmodial activity against Plasmodium berghei ANKA infected in C57Bl/6J mouse assessed as survival at 30 mg/kg/day, ip qd for 5 days measured on day 18 post-infection; assay type: functional, organism-based; in short: as §2
[15] = Half life of the compound in 18 equiv of FeSO4 in aqueous acetonitrile assessed as N'-(5-bromo-2-cyanopyrimidin-4-yl)-N'-isobutyl-4-oxocyclohexanecarbohydrazide level by LC-MS analysis; assay type: physicochemical; conditions: buffer
In short: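 Aqueous solution of compound treated with high concentration of iron(II) sulfate; mixture analysed by LCMS. Decomposition to the ketone product fitted to first-order decay kinetics to give the half-life.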

Compound | IC50 [1] [µM] | IC50 (Plasmodium falciparum [2]) [µM] | IC50 (Plasmodium falciparum [3]) [µM] | inhibition (Plasmodium falciparum [4]) | CC50 [5] [µM] | CC50 [6] [µM] | Ratio CC50/IC50 [7] | Ratio CC50/IC50 [8] | IC50 (Plasmodium falciparum [9]) [µM] | Activity (Plasmodium berghei [10]) | Activity (Plasmodium berghei [11]) | Activity (Plasmodium berghei [12]) | Activity (Plasmodium berghei [13]) [%] | Activity (Plasmodium berghei [14]) | t1/2 [15] [h]
CC(C)CN(NC(=O)CC1CCC2(CC1)OOC1(OO2)C2CC3CC(C2)CC1C3)c1nc(C#N)ncc1Br (stereo not given) | 0.0951 | 0.0189 | 0.0228 | Active | 85.5 | 2.3 | 3750 | 101 |  |  |  |  |  |  | 
C[C@@H]1CC[C@H]2[C@@H](C)C(=O)O[C@@H]3O[C@@]4(C)CC[C@@H]1[C@]32OO4 [ARTEMISININ] |  | 0.0362 | 0.0141 |  |  |  |  |  | 0.0077 | inactive | inactive |  |  |  | 
N#Cc1ncc(Br)c(N(NC(=O)C2CCC3(CC2)OOC2(OO3)C3CC4CC(C3)CC2C4)C2CCCCC2)n1 (stereo not given) | 0.0253 | 0.0785 | 0.0224 | Active | > 100 | 1.4 | >4464 | 63 | 0.0812 |  |  |  |  |  | 
COc1cc(NC(C)CCCN)c2ncccc2c1 (stereo not given) |  |  |  |  |  |  |  |  |  |  | Active |  |  |  | 
O=C1C(O)=C([C@H]2CC[C@H](c3ccc(Cl)cc3)CC2)C(=O)c2ccccc21 |  |  |  |  |  |  |  |  |  | Active |  |  |  |  | 
N#Cc1ncc(Br)c(N(CC2CCCC2)NC(=O)C2CCC3(CC2)OOC2(OO3)C3CC4CC(C3)CC2C4)n1 (stereo not given) | 0.112 | 0.0707 | 0.0295 |  | > 100 | 5.5 | >3390 | 186 |  |  |  |  |  |  | 
CC(C)CN(NC(=O)C1CCC2(CC1)OOC1(OO2)C2CC3CC(C2)CC1C3)c1cc(Cl)nc(C#N)n1 (stereo not given) | 0.978 | 0.0284 | 0.0489 | inactive | > 100 | 1.7 | >2045 | 35 | 0.0377 |  |  |  |  |  | 
CC(C)CN(NC(=O)C1CCC2(CC1)OOC1(OO2)C2CC3CC(C2)CC1C3)c1nc(C#N)ncc1Br (stereo not given) | 0.0164 | 0.0581 | 0.0098 | Active | > 100 | 8 | >10000 | 816 |  |  |  |  |  |  | 
CC(C)CN(NC(=O)C1CCC2(CC1)OOC1(OO2)C2CC3CC(C2)CC1C3)c1nc(C#N)ncc1Cl (stereo not given) | 0.0034 | 0.0809 | 0.0338 | Active | > 100 | 4.5 | >2959 | 133 | 0.0533 |  |  | Active | 51 | Active | 5.1
CC(C)CN(NC(=O)C1CCC(=O)CC1)c1nc(C#N)ncc1Br | 0.0584 | 0.0482 | 0.0481 | Active | > 100 | > 100 | >2079 | >2079 |  | Active | Active |  |  |  | 
CC(C)CN(NC(=O)C1CCC2(CC1)OOC1(OO2)C2CC3CC(C2)CC1C3)c1ccnc(C#N)n1 (stereo not given) | 0.909 | 0.0131 | 0.0473 | inactive | > 100 | 0.9 | >2114 | 19 | 0.0303 |  |  |  |  |  | 
